Assay [1] has as its target APE1 (Homo sapiens, UniProt P27695). As to the kind of experiment: APE1 endonuclease. The assay is classed as biochemical. Put shortly:
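Purified full-length APE1 (0.25-1.25 nM) added to 50 nM duplex substrate (6-FAM strand with tetrahydrofuran AP-site mimic annealed to a quencher strand) in 50 mM Tris, 1 mM MgCl2, 50 mM NaCl, pH 7.5. Compounds in triplicate, 10-point 1:2 dilutions from 100 μM. Fluorescence read kinetically at five 1-min intervals immediately; reaction rate compared with DMSO vehicle.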

The test system of assay [2] is Pa02c cells. Put plainly: Cell cytotoxicity assay. The settings on record: Homo sapiens, 48 h, read-out: PaO2c EC50. The assay is classed as cell-based. Put shortly:
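Low-passage patient-derived pancreatic Pa02c cells, kept in DMEM with 10% FBS. Plated at 2000 cells/well in poly-D-lysine-treated plates and grown overnight at 37 °C, 5% CO2. Test compound in 5% FBS DMEM, 5-point 1:2 serial dilution from 100 µM, with DMSO vehicle and drug-background wells, for 48 h. Medium then refreshed and Alamar Blue added (10% final) for 4 h. Fluorescence read, background-subtracted, normalized to media alone.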

Three compounds from publication PMC6583781 (Journal of medicinal chemistry, 2019) can be followed below.

Chain of APE1 (P27695 whole entry): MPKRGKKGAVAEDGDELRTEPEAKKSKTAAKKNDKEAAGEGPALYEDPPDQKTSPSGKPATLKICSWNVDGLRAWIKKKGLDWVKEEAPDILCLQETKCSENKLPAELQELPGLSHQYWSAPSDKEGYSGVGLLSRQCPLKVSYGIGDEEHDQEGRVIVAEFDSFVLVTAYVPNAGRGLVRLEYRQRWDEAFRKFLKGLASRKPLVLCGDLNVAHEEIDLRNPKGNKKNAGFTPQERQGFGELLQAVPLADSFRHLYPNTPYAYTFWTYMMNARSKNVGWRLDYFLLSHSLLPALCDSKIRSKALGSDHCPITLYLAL

In general, IC50 refers to the concentration that inhibits the measured activity by half. Turning to `Cc1ccc(S(=O)(=O)n2cccc2[C@@H]2NC(=O)[C@H](Cc3c[nH]c4ccccc34)NC(=O)CCNC(=O)C/C=C/[C@@H]2C)cc1` [Compound 19, (3S,13S,14R,E)-3-((1H-Indol-3-yl)methyl)-13-methyl-14-(1-tosyl-1H-pyrrol-2-yl)-1,4,8-triazacyclotetradec-11-ene-2,5,9-trione], half-maximal inhibition in assay [1] (IC50) required 16.9 µM.
By EC50 is commonly meant the concentration needed to bring the measured effect to its halfway point. With `Cc1ccc(S(=O)(=O)n2cccc2[C@@H]2NC(=O)[C@H](Cc3c[nH]c4ccccc34)NC(=O)C[C@H](CCc3ccccc3)NC(=O)C/C=C/[C@@H]2C)cc1` [Compound 20, (3S,7S,13S,14R,E)-3-((1H-Indol-3-yl)methyl)-13-methyl-7-phenethyl-14-(1-tosyl-1H-pyrrol-2-yl)-1,4,8-triazacyclotetradec-11-ene-2,5,9-trione], in assay [2], the EC50 is greater than 100 µM.
Same read-out and setting: the same measure for `Cc1ccc(S(=O)(=O)n2cccc2[C@@H]2NC(=O)[C@H](Cc3c[nH]c4ccccc34)NC(=O)C[C@@H](CCc3ccccc3)NC(=O)C/C=C/[C@@H]2C)cc1` [Compound 21, (3S,7R,13S,14R,E)-3-((1H-Indol-3-yl)methyl)-13-methyl-7-phenethyl-14-(1-tosyl-1H-pyrrol-2-yl)-1,4,8-triazacyclotetradec-11-ene-2,5,9-trione]: greater than 100 µM.
